From ChEMBL document CHEMBL5653630, “Activation of the p53-MDM4 regulatory axis defines the anti-tumour response to PRMT5 inhibition through its role in regulating cellular splicing” (Sci Rep, 2018)
Calls of active or inactive are those of the source. No cut-off for these calls is given here.

Experiments:
SU-DHL-6 = assay: Antiproliferative activity against human SU-DHL-6 cells assessed as cell growth inhibition incubated for 6 days by celltiter-glo assay; format: functional; conditions: SU-DHL-6, 144 h, time 6 day
Procedure, shortened: (§1)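 Cells seeded in 384-well plates at an optimized density and held 24 h. Day 0: treated in duplicate with a 20-point two-fold series (top dose ≤29 μM, ≤0.15% DMSO) and incubated 6 days. CellTiter-Glo luminescence read at Day 0 and Day 6. Four-parameter fit. gIC50 = midpoint of the growth window between DMSO and T0. Curves required ≥1.5 population doublings.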

U-87 MG = assay: Antiproliferative activity against human U-87 MG cells assessed as cell growth inhibition incubated for 6 days by celltiter-glo assay; format: functional, U-87MG ATCC; conditions: 144 h, time 6 day; procedure, shortened: as §1
[1] = Antiproliferative activity against human PER-704 cells assessed as cell growth inhibition incubated for 6 days by celltiter-glo assay; format: functional; conditions: PER-704, 144 h, time 6 day; procedure, shortened: as §1
SU-DHL-2 = assay: Antiproliferative activity against human SUDHL2 cells assessed as cell growth inhibition incubated for 6 days by celltiter-glo assay; format: functional; conditions: SU-DHL-2, 144 h, time 6 day; procedure, shortened: as §1
5637 = assay: Antiproliferative activity against human 5637 cells assessed as cell growth inhibition incubated for 6 days by celltiter-glo assay; format: functional; conditions: Homo sapiens, 5637, 144 h; time 6 day
Procedure, shortened: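 Cells seeded in 384-well plates and held 24 h, then treated in duplicate with a 20-point two-fold dilution series (≤29 μM top dose, ≤0.15% DMSO) for 6 days. CellTiter-Glo luminescence read on Day 0 and Day 6. 4-parameter fit; curves QC'd for population doubling ≥1.5. gIC50 = concentration at the midpoint between the DMSO and T0 values.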

SK-BR-3 = assay: Antiproliferative activity against human SK-BR-3 cells assessed as cell growth inhibition incubated for 6 days by celltiter-glo assay; format: functional; conditions: SK-BR-3, 144 h, time 6 day; procedure, shortened: as §1
WSUDLCL2 = assay: Antiproliferative activity against human WSUDLCL2 cells assessed as cell growth inhibition incubated for 6 days by celltiter-glo assay; format: functional; conditions: WSUDLCL2, 144 h, time 6 day; procedure, shortened: as §1
Maver1 [2] = assay: Induction of apoptosis in human MAVER-1 cells assessed as early apoptotic cells incubated for 6 days by annexin-V/FITC propidium iodide staining based flow cytometry analysis; format: functional, cell-based; conditions: dose <= 5000.0 nM, time 6.0 day
Z-138 = assay: Antitumor activity against human Z138 cells xenografted in mouse assessed as reduction in tumor volume at 200 mg/kg, po qd pretreated for 21 days followed by treatment holiday for 10 days and further compound treatment for 2 weeks starting from day 32 followed by 1 week treatment holiday; format: functional, organism-based; conditions: time 52.0 day
LP-1 = assay: Antiproliferative activity against human LP-1 cells assessed as cell growth inhibition incubated for 6 days by celltiter-glo assay; format: functional; conditions: LP-1, 144 h, time 6 day; procedure, shortened: as §1
Pfeiffer = assay: Antiproliferative activity against human Pfeiffer cells assessed as cell growth inhibition incubated for 6 days by celltiter-glo assay; format: functional; conditions: 144 h, time 6 day; procedure, shortened: as §1
Maver1 [3] = assay: Antiproliferative activity against human MAVER-1 cells assessed as cell growth inhibition incubated for 6 days by celltiter-glo assay; format: functional; conditions: Maver1, 144 h, time 6 day; procedure, shortened: as §1
COLO 320 = assay: Antiproliferative activity against human COLO 320 cells assessed as cell growth inhibition incubated for 10 days; format: functional; conditions: COLO 320, 240 h, time 10 day
Procedure, shortened: (§2)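 Cells kept in RPMI-1640 with 10% FBS, 2 mM L-alanyl-L-glutamine and 1 mM Na pyruvate (or a special medium) at 37°C, 5% CO2. Compound added 24 h after seeding, 10 concentrations in 3.16-fold dilution, 0.1% DMSO final. Medium replaced and cells re-dosed at 168 h; 240 h incubation. Nuclei fixed, dye-stained and imaged. gIC50 = growth midway between untreated and time-zero cell counts, from a 4-parameter fit.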

HT = assay: Antiproliferative activity against human HT cells assessed as cell growth inhibition incubated for 10 days; format: functional; conditions: 240 h, time 10 day
Procedure, shortened: (§3)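 Outsourced panel run in 384-well plates. Cells were grown in RPMI-1640/10% FBS or a special medium at 37°C, 5% CO2. Compound was added 24 h after seeding as a 10-point, 3.16-fold series in 0.1% DMSO. Medium was refreshed and cells re-dosed at 168 h, with a time-zero plate kept. At 240 h cells were fixed, nuclei stained and imaged. gIC50 is growth midway between untreated and time zero, from a 4-parameter fit.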

SCC-25 = assay: Antiproliferative activity against human SCC-25 cells assessed as cell growth inhibition incubated for 10 days; format: functional; conditions: SCC-25, 240 h, time 10 day
Calu-6 = assay: Antiproliferative activity against human Calu-6 cells assessed as cell growth inhibition incubated for 10 days; format: functional; conditions: Calu-6, 240 h, time 10 day; procedure, shortened: as §3
Malme-3M = assay: Antiproliferative activity against human Malme-3M cells assessed as cell growth inhibition incubated for 10 days; format: functional; conditions: 240 h, time 10 day
SNU-423 = assay: Antiproliferative activity against human SNU-423 cells assessed as cell growth inhibition incubated for 10 days; format: functional; conditions: SNU-423, 240 h, time 10 day
EB-3 = assay: Antiproliferative activity against human EB-3 cells assessed as cell growth inhibition incubated for 10 days; format: functional; conditions: EB-3, 240 h, time 10 day; procedure, shortened: as §3
Capan-2 = assay: Antiproliferative activity against human Capan-2 cells assessed as cell growth inhibition incubated for 10 days; format: functional; conditions: Capan-2, 240 h, time 10 day; procedure, shortened: as §3
ARH-77 = assay: Antiproliferative activity against human ARH-77 cells assessed as cell growth inhibition incubated for 10 days; format: functional; conditions: ARH-77, 240 h, time 10 day; procedure, shortened: as §2
[4] = Antiproliferative activity against human C4-1 cells assessed as cell growth inhibition incubated for 10 days; format: functional; conditions: C4-1, 240 h, time 10 day; procedure, shortened: as §2
NCI-H69 = assay: Antiproliferative activity against human NCI-H69 cells assessed as cell growth inhibition incubated for 10 days; format: functional; conditions: NCI-H69, 240 h, time 10 day
SCC-4 = assay: Antiproliferative activity against human SCC-4 cells assessed as cell growth inhibition incubated for 10 days; format: functional; conditions: SCC-4, 240 h, time 10 day
H4 = assay: Antiproliferative activity against human H4 cells assessed as cell growth inhibition incubated for 10 days; format: functional; conditions: H4, 240 h, time 10 day; procedure, shortened: as §3
Caov-3 cell line = assay: Antiproliferative activity against human Caov-3 cell line assessed as cell growth inhibition incubated for 10 days; format: functional; conditions: Caov-3, 240 h, time 10 day; procedure, shortened: as §3
DOHH-2 = assay: Antiproliferative activity against human DOHH-2 cells assessed as cell growth inhibition incubated for 6 days by celltiter-glo assay; format: functional; conditions: DOHH-2, 144 h, time 6 day
[5] = target: Protein arginine N-methyltransferase 5 (Homo sapiens) (UniProt O14744); assay: Inhibition of PRMT5 in human Z138 cells assessed as full length MDM4 splicing at 200 to 1000 nM incubated for 3 days by RT-PCR analysis; format: cell-based; conditions: dose 200-1000 nM, time 3.0 day
SW480 = assay: Antiproliferative activity against human SW480 cells assessed as cell growth inhibition incubated for 10 days; format: functional; conditions: SW480, 240 h, time 10 day
[6] = target: Protein arginine N-methyltransferase 5 (Homo sapiens) (UniProt O14744); assay: Inhibition of PRMT5 in p53 knockout human Z138 cells effect on p21 expression at 500 nM incubated for 3 to 11 days by Western blot analysis; format: cell-based; conditions: time 3-11 day
[7] = Antiproliferative activity against human TE 381.T cells assessed as cell growth inhibition incubated for 10 days; format: functional; conditions: 240 h, time 10 day

Sequence of Protein arginine N-methyltransferase 5 (Homo sapiens) (O14744 whole entry): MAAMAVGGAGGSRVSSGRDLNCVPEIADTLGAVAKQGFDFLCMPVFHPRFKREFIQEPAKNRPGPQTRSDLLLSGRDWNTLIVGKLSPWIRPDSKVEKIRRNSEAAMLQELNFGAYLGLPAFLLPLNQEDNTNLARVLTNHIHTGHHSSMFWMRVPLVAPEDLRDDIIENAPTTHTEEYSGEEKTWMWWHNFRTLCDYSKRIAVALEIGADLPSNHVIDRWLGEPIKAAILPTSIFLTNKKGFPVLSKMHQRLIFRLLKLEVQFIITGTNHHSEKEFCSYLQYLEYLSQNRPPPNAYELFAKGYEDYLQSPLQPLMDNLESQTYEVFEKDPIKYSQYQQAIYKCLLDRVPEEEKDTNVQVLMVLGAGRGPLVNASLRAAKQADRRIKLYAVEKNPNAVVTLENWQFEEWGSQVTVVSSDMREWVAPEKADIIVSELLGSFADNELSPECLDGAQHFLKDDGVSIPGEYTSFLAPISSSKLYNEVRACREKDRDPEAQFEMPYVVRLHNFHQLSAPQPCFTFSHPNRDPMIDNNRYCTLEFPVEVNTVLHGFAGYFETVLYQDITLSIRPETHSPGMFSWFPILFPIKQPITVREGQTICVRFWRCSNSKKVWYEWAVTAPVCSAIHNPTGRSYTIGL

## CC(=O)N1CCC(Nc2cc(C(=O)NC[C@H](O)CN3CCc4ccccc4C3)ncn2)CC1 [PEMRAMETOSTAT]
SU-DHL-6
  GI50: 4 nM
U-87 MG
  GI50: 40 nM
[1]
  GI50: 658 nM
SU-DHL-2
  GI50: 28 nM
5637
  GI50: 69 nM
SK-BR-3
  GI50: 73 nM
WSUDLCL2
  GI50: 82 nM
Maver1 [2]
  Activity: Dose-Dependent Effect
Z-138
  Activity: Active
LP-1
  GI50: 1940 nM
Pfeiffer
  GI50: 421 nM
Maver1 [3]
  GI50: 85 nM

## O=C(NC[C@H](O)CN1CCc2ccccc2C1)c1ccnc(NC2CCC2)c1
SU-DHL-6
  GI50: 13 nM
COLO 320
  GI50: 80.3 nM
HT
  GI50: 206 nM
U-87 MG
  GI50: 127 nM
[1]
  GI50: 375 nM
SCC-25
  GI50: 273 nM
SU-DHL-2
  GI50: 86 nM
Calu-6
  GI50: 206 nM
5637
  GI50: 143 nM
Malme-3M
  GI50: 265 nM
SNU-423
  GI50: 66 nM
EB-3
  GI50: 299 nM
SK-BR-3
  GI50: 131 nM
Capan-2
  GI50: 69.7 nM
WSUDLCL2
  GI50: 651 nM
ARH-77
  GI50: 44.4 nM
[4]
  GI50: 139 nM
NCI-H69
  GI50: 144 nM
SCC-4
  GI50: 286 nM
H4
  GI50: 151 nM
Caov-3 cell line
  GI50: 298 nM
DOHH-2
  GI50: 116 nM
[5]
  inhibition: Active
LP-1
  GI50: 975 nM
SW480
  GI50: 413 nM
[6]
  inhibition: inactive
Pfeiffer
  GI50: 352 nM
Maver1 [3]
  GI50: 133 nM
[7]
  GI50: 147 nM
